In ChEMBL document CHEMBL4364270, “Structure-activity relationship studies on Bax activator SMBA1 for the treatment of ER-positive and triple-negative breast cancer” (Eur J Med Chem, 2019):
Active and inactive are the calls of the source. No cut-off for these calls is given here.

What was measured:
[1] = test system: MDA-MB-231; assay: Antiproliferative activity against triple negative human MDA-MB-231 cells assessed as reduction in cell growth incubated for 48 hrs by MTT assay; assay type: functional, cell-based; settings: MDA-MB-231, 48 h
How it was run: (§1)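 MTT viability: MCF-7 and MDA-MB-231 seeded 1×10^4 cells/well, exposed to DMSO or 0.01-100 μM for 48 h; MTT (5 mg/mL in PBS) added 4 h, formazan dissolved in DMSO, OD 550 nm; quadruplicate wells; IC50 fitted for compounds giving >50% inhibition at 10 µM; at least three independent experiments.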

[2] = test system: MCF7; assay: Antiproliferative activity against ER-positive human MCF7 cells assessed as reduction in cell growth incubated for 48 hrs by MTT assay; assay type: functional, cell-based; settings: MCF7, 48 h; how it was run: as §1
[3] = test system: MCF-10A; assay: Antiproliferative activity against human MCF10A cells assessed as reduction in cell growth incubated for 72 hrs by MTT assay; assay type: functional, cell-based
How it was run: (§2)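 MTT viability after 72 h exposure at indicated concentrations; cells seeded at 1×10^3 cells/well (T47D, MDA-MB-468, MCF-10A, MCF-7/ADR) in 96-well plates; quadruplicate wells, independently repeated three times; IC50 as mean ± SE of at least three experiments.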

[4] = test system: T47D; assay: Antiproliferative activity against ER-positive human T47D cells assessed as reduction in cell growth incubated for 72 hrs by MTT assay; assay type: functional, cell-based; how it was run: as §2
[5] = test system: MDA-MB-468; assay: Antiproliferative activity against triple negative human MDA-MB-468 cells assessed as reduction in cell growth incubated for 72 hrs by MTT assay; assay type: functional, cell-based; settings: MDA-MB-468, 72 h; how it was run: as §2
[6] = test system: MDA-MB-231; assay: Potency index, ratio of SMBA1 IC50 to compound IC50 for antiproliferative activity against triple negative human MDA-MB-231 cells assessed as reduction in cell growth incubated for 48 hrs by MTT assay; assay type: functional
[7] = test system: MCF7; assay: Potency index, ratio of SMBA1 IC50 to compound IC50 for antiproliferative activity against ER-positive human MCF7 cells assessed as reduction in cell growth incubated for 48 hrs by MTT assay; assay type: functional
[8] = test system: MCF7; assay: Antiproliferative activity against ER-positive human MCF7 cells assessed as reduction in cell growth at 1 uM incubated for 48 hrs by MTT assay relative to control; assay type: functional; settings: MCF7, 48 h; how it was run: as §1
[9] = test system: MCF7; assay: Antiproliferative activity against adriamycin-resistant human MCF7 cells assessed as reduction in cell growth incubated for 72 hrs by MTT assay; assay type: functional, cell-based; how it was run: as §2
[10] = test system: T47D; assay: Antiproliferative activity against ER-positive human T47D cells assessed as reduction in cell growth at 1 uM incubated for 72 hrs by MTT assay relative to control; assay type: functional; how it was run: as §2
[11] = test system: MDA-MB-231; assay: Inhibition of colony formation in triple negative human MDA-MB-231 cells at 1 uM supplemented with fresh medium containing compound every 72 hrs for 2 weeks by crystal violet staining based assay; assay type: functional, cell-based
How it was run: (§3)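 Clonogenic assay: 800 cells per well seeded, treated after 24 h with 1 μM or DMSO vehicle, medium with compound renewed every 72 h for 2 weeks; PBS wash, 0.01% crystal violet 10 min, whole-well density digitally quantified; triplicate, one-way ANOVA, SD error bars.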

[12] = test system: MCF7; assay: Inhibition of colony formation in ER-positive human MCF7 cells at 1 uM supplemented with fresh medium containing compound every 72 hrs for 2 weeks by crystal violet staining based assay; assay type: functional, cell-based; how it was run: as §3
[13] = test system: MDA-MB-231; assay: Induction of apoptosis in triple negative human MDA-MB-231 cells assessed as appearance of concentrated dense granules at 5 to 10 uM incubated for 24 hrs by Hoechst 33342 staining based fluorescence microscopy; assay type: functional, cell-based
How it was run: (§4)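 Cells on coverslips (2.5×10^5/well) treated with DMSO or 5 and 10 μM for 24 h, washed in binding buffer, stained 15 min with FITC-annexin V, ethidium homodimer III and Hoechst 33342, mounted and imaged by fluorescence microscopy (DAPI filter) from center and peripheral regions.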

[14] = test system: MCF7; assay: Induction of apoptosis in ER-positive human MCF7 cells assessed as appearance of concentrated dense granules at 5 to 10 uM incubated for 24 hrs by Hoechst 33342 staining based fluorescence microscopy; assay type: functional, cell-based; how it was run: as §4
[15] = biological target: Apoptosis regulator BAX (Homo sapiens) (UniProt Q07812); assay: Activation of Bax in ER-positive human MCF7 cells assessed as reduction in Bax phosphorylation at Ser184 at 5 uM incubated upto 48 hrs by Western blotting analysis; assay type: cell-based; settings: TDE = time-dependent effect
How it was run: (§5)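 Western blot of MCF-7 (and MDA-MB-231 for cytosolic fractions) cells exposed to 5 μM over 0-48 h; 30 µg protein per lane on SDS-PAGE, PVDF transfer, 5% milk block, overnight primary antibodies (total Bax, p-Bax, active Bax 6A7, cytochrome C), ECL detection; cytosolic fraction used for cytochrome c and Bax.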

[16] = biological target: Apoptosis regulator BAX (Homo sapiens) (UniProt Q07812); assay: Activation of Bax in ER-positive human MCF7 cells assessed as increase in active Bax 6A7 isoform protein level at 5 uM incubated upto 48 hrs by Western blot analysis; assay type: cell-based; how it was run: as §5
[17] = test system: MCF7; assay: Induction of apoptosis in ER-positive human MCF7 cells assessed as increase in total Bax protein level at 5 uM incubated upto 48 hrs by Western blot analysis; assay type: functional, cell-based; how it was run: as §5
[18] = biological target: Apoptosis regulator BAX (Homo sapiens) (UniProt Q07812); assay: Activation of Bax in ER-positive human MCF7 cells assessed as increase in cytosolic cytochrome C level at 5 uM incubated for 48 hrs by Western blot analysis; assay type: cell-based; how it was run: as §5
[19] = biological target: Apoptosis regulator BAX (Homo sapiens) (UniProt Q07812); assay: Activation of Bax in triple-negative human MDA-MB-231 cells assessed as increase in cytosolic cytochrome C level at 5 uM incubated for 48 hrs by Western blot analysis; assay type: cell-based; how it was run: as §5
[20] = test system: MCF7; assay: Induction of apoptosis in ER-positive human MCF7 cells assessed as decrease in cytosolic Bax level at 5 uM incubated for 48 hrs by Western blot analysis; assay type: functional, cell-based; how it was run: as §5
[21] = test system: MCF7; assay: Induction of apoptosis in ER-positive human MCF7 cells assessed as upregulation of PARP1 cleavage incubated for 48 hrs by Western blot analysis; assay type: functional, cell-based
How it was run: (§6)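 Western blot: cells harvested after treatment, lysates quantified by Bradford (BSA standard), 30 µg protein resolved by SDS-PAGE, transferred to PVDF, blocked in 5% nonfat milk, probed overnight with anti-PARP-1, anti-cleaved PARP-1 or anti-cyclin D1 (1:1,000) and β-actin loading control; ECL visualization.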

[22] = test system: MDA-MB-231; assay: Induction of apoptosis in triple-negative human MDA-MB-231 cells assessed as upregulation of PARP1 cleavage incubated for 48 hrs by Western blot analysis; assay type: functional, cell-based; how it was run: as §6
[23] = test system: MDA-MB-231; assay: Induction of apoptosis in triple negative human MDA-MB-231 cells assessed as upregulation of caspase3 cleavage incubated for 48 hrs by Western blot analysis; assay type: functional, cell-based
[24] = test system: MCF7; assay: Induction of apoptosis in ER-positive human MCF7 cells assessed as downregulation of cyclin D1 level incubated for 48 hrs by Western blot analysis; assay type: functional, cell-based; how it was run: as §6
[25] = test system: MDA-MB-231; assay: Antitumor activity against triple-negative human MDA-MB-231 cells xenografted in mouse assessed as reduction in tumor growth at 2.5 mg/kg, ip administered once daily for 7 days; assay type: functional; settings: MDA-MB-231, ip, 168 h, read-out: GI
How it was run: (§7)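 Female nude mice (6 weeks) given 2.5×10^6 MDA-MB-231 cells in PBS into third mammary fat pad, randomized into four groups; at 200 mm³ tumor volume dosed i.p. daily for 7 days in 50% DMSO/50% PEG vehicle; tumor volume (0.5×L×W²) and body weight measured daily; one-way ANOVA.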

[26] = Toxicity in mouse xenografted with triple-negative human MDA-MB-231 cells assessed as slight reduction in body weight at 2.5 mg/kg, ip administered once daily for 7 days; assay type: organism-based; settings: in vivo, 168 h; how it was run: as §7

Sequence of Apoptosis regulator BAX (Homo sapiens) (Q07812 whole entry, canonical isoform): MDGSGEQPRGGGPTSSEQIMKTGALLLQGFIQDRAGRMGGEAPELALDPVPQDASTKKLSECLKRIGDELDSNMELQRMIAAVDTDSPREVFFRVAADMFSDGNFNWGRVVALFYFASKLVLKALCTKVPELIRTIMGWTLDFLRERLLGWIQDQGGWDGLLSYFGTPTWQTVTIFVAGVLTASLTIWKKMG

NCCOc1ncccc1C=C1c2ccccc2-c2ccc([N+](=O)[O-])cc21
IC50 [1]: 70 nM
IC50 [2]: 60 nM
IC50 [3]: 110 nM
IC50 [4]: 1200 nM
IC50 [5]: 1610 nM
Ratio IC50 [6]: 80 - 130
Ratio IC50 [7]: 80 - 130
inhibition at 1 µM [8]: > 50%
inhibition [9]: Dose-dependent effect
inhibition at 1 µM [10]: > 50%
inhibition [11]: Active
inhibition [12]: Active
Activity [13]: Active
Activity [14]: Active
inhibition [15]: Tde
Activity [16]: Active
Activity [17]: Active
Activity [18]: Active
Activity [19]: Active
Activity [20]: Active
Activity [21]: Dose-dependent effect
Activity [22]: Dose-dependent effect
Activity [23]: Dose-dependent effect
Activity [24]: Dose-dependent effect
inhibition in vivo at 2.5 mg/kg [25]: 55%
Activity [26]: Toxic
